# Results reported in PubChem BioAssay AID504383 (The Scripps Research Institute Molecular Screening Center, 2011).
# The whole screen tested about 2,500 compounds, of which about 1,200 (48%) were called active.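 Rule for the calls: active = mean activation above the low control average plus 3 SD, as set in the primary screen (cut at about 12% in these data); inactive = the rest.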 So high a share suggests a set chosen from earlier hits. The list shows a part of the results.
# Target: Troponin I, cardiac muscle (Homo sapiens) + Troponin T, cardiac muscle (Homo sapiens) + Troponin C, slow skeletal and cardiac muscles (Homo sapiens) (UniProt P19429+P45379+P63316)
# Test: calcium sensitizers of cardiac thin filaments – biochemical, IANBD-TnC fluorescence, triplicate, confirmation (AID 504383);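 note: 0% = DMSO at 0.472 mM calcium and 100% = DMSO at 2.9 mM calcium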
# Settings: IANBD-labeled cardiac RTF, Ca2+ sensitivity fluorescence, at 7.2 µM, hits give high values, tested at EC20 calcium, 0.472 mM
# In short: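 Assay system: labelled regulated thin filament protein complex; schedule: 15 min compound incubation with filaments at 25 °C; benchmarks: low control EC20 calcium, high control EC100 calcium; reagent: Ca2+ 0.472 mM, EC20 level; doses: one dose, 7.2 µM nominal; evaluation: fluorescence gain scaled between EC20 and EC100 calcium controls; signal: filament fluorescence intensity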
row,Compound,activation
1,CCOc1ccc(N2C(=O)NC(=O)/C(=C\c3ccc(N4CCCCC4)o3)C2=O)cc1,154% (active)
2,CN1C(=O)C(=Cc2ccc(N3CCOCC3)o2)C(=O)N(C)C1=O,50.2% (active)
3,COC(=O)C1=C(c2cccc(OC)c2OC)C[C@@H]2CC[C@H]1N2C(=O)NCc1ccco1,13.3% (active)
4,CN1C(=O)/C(=C\c2ccc(N3CCCCC3)o2)C(=O)NC1=S,8.33% (inactive)
5,COc1ccc(N2C(=O)NC(=O)/C(=C\c3cn(C)c4ccccc34)C2=O)cc1,3.56% (inactive)
6,O=C1NC(=O)C(=Cc2ccc(N3CCOCC3)o2)C(=O)N1,2.33% (inactive)
7,CN1C(=O)C(=Cc2ccc(N3CCCCCC3)o2)C(=O)N(C)C1=S,94.7% (active)
8,Cc1cc(N2CCCC2)ccc1C=C(C#N)C#N,95.7% (active)
9,Cc1ccc(/C=C2/Sc3ccc(C(=O)N4CCC5(CC4)OCCO5)cc3NC2=O)cc1,106% (active)
10,Cc1cccc(N2C(=O)NC(=O)/C(=C\c3ccc4c(c3)CCCN4Cc3ccccc3)C2=O)c1,4.9% (inactive)
11,O=C1NC(=O)N(c2ccc3c(c2)OCO3)C(=O)/C1=C\c1ccc(N2CCCCC2)o1,-1.01% (inactive)
12,C=CCN1C(=O)/C(=C\c2ccc(N3CCOCC3)o2)C(=O)NC1=S,4% (inactive)
13,N#CC(C#N)=Cc1ccc(C=C(C#N)C#N)cc1,1.09% (inactive)
14,Cc1ccc(N2C(=O)NC(=O)/C(=C\c3ccoc3)C2=O)cc1,4.43% (inactive)
15,CCOCCCNC(=O)C1c2cc(OC)c(OC)cc2C(=O)N2CCCCC12 (stereo not drawn),2.74% (inactive)
16,CCN(CC)c1ccc(C=C2C(=O)N(C)C(=S)N(C)C2=O)o1,8.61% (inactive)
17,CCCCn1c(O)c(/C=C/C=Nc2ccccc2)c(=O)[nH]c1=O,10% (inactive)
18,CN1C(=O)/C(=C/c2ccc(N3CCCCCC3)o2)C(=O)NC1=S,39% (active)
19,Cc1cc(N(CCCl)CCCl)ccc1C=Cc1ccncn1,17.4% (active)
20,Cc1cccc(N2C(=O)/C(=C/c3ccc(N4CCN(C)CC4)o3)C(=O)NC2=S)c1C,16.4% (active)

row,Compound,activation
1,CN1C(=O)C(=Cc2ccc(N3CCOCC3)o2)C(=O)N(C)C1=S,10.3% (inactive)
2,O=c1[nH]c(=S)n(-c2ccccc2Cl)c(O)c1C=NCCN1CCNCC1,1670% (active)
3,COc1ccc(N2C(=O)/C(=C/c3ccc(N(C)C)o3)C(=O)NC2=S)cc1,338% (active)
4,CCN1C(=O)C(=Cc2ccc(N3CCOCC3)o2)C(=O)N(CC)C1=S,7.34% (inactive)
5,Cc1cc(Cl)ccc1C(=O)C1CCCN(C2CCSCC2)C1 (stereo not drawn),2.78% (inactive)
6,CCCc1cc(=O)oc2cc(OCC(=O)N3C[C@H]4C[C@@H](C3)c3cccc(=O)n3C4)ccc12,113% (active)
7,CCN(CC)c1ccc(/C=C2\C(=O)NC(=S)N(c3ccc(OC)cc3OC)C2=O)o1,8.36% (inactive)
8,Cc1ccccc1N1C(=O)NC(=O)/C(=C/c2ccc(N3CCOCC3)o2)C1=O,42.7% (active)
9,COC(=O)C1=C(c2ccc(F)cc2OCc2ccccc2)C[C@@H]2CC[C@H]1N2C(=O)NCc1ccc(OC)c(OC)c1,154% (active)
10,FC(F)(F)c1ccc2c(c1)nnn2C1CCN(Cc2nnnn2Cc2ccccc2)CC1,4.26% (inactive)
11,O=C1NC(=O)C(=Cc2cn(CCOc3ccc4c(c3)OCO4)c3ccccc23)C(=O)N1,12.6% (active)
12,Cn1cc(C=C(C#N)C#N)c2ccccc21,69.5% (active)
13,O=C1NC(=O)N(c2ccc3c(c2)OCO3)C(=O)/C1=C/c1ccc(N2CCCC2)o1,3.64% (inactive)
14,Cc1cc(C=C(C#N)C#N)ccc1N1CCCC1,13% (active)
15,CCc1ccccc1N1C(=O)/C(=C/c2ccc(N3CCN(C)CC3)o2)C(=O)NC1=S,1030% (active)
16,Nc1ccc2ccc3cccc[n+]3c2c1,11.7% (active)
17,COC(=O)C1=C(c2cccc(OC)c2OC)C[C@@H]2CC[C@H]1N2C(=O)NCCCOC(C)C,5.72% (inactive)
18,C/C(=N\N1CCCCC1c1cccnc1)c1c(O)n(C2CCCCC2)c(=S)[nH]c1=O (stereo not drawn),68.2% (active)
19,CN1CCc2cc3c(c4c2C1Cc1ccccc1-4)OCO3 (stereo not drawn),13.5% (active)
20,CCN(CC)c1ccc(/C=C/[N+](=O)[O-])cc1,19.8% (active)

row,Compound,activation
1,COc1cc(/C=C2/C(=O)NC(=O)N(c3ccc(C)cc3)C2=O)cc(OC)c1OC,6.29% (inactive)
2,C=CCN1C(=O)/C(=C/c2ccc(N3CCOCC3)o2)C(=O)NC1=S,29.1% (active)
3,COc1ccccc1N1C(=O)NC(=O)/C(=C/c2ccc3c4c(cccc24)CC3)C1=O,2.54% (inactive)
4,COc1ccc2c3c([nH]c2c1)C(C)=NCC3,9.9% (inactive)
5,CCN(CC)c1ccc(/C=C2\C(=O)NC(=S)N(C)C2=O)o1,25.4% (active)
6,Cc1ccccc1N1C(=O)NC(=O)/C(=C\c2cc(Br)c(N3CCOCC3)o2)C1=O,11% (inactive)
7,COc1ccc(OC)c(-n2c(O)c(C=NCCN3CCNCC3)c(=O)[nH]c2=S)c1,27.9% (active)
8,CN1CCN(c2ccc(/C=C3\C(=O)NC(=S)N(c4cccc(Br)c4)C3=O)o2)CC1,4.38% (inactive)
9,CCN(CC)CCCOC(=O)C(OC(C)C)(c1ccccc1)c1ccccc1,57.9% (active)
10,COc1ccc(CC(=O)N2CCN(C)CC2)cc1OC,13.3% (active)
11,CN1C(=O)C(=Cc2sc(=O)n(-c3ccccc3)c2N2CCCCC2)C(=O)N(C)C1=O,3.11% (inactive)
12,O=Cc1c(C(=O)O)n(Cc2ccc(Cl)cc2)c2ccccc12,7.27% (inactive)
13,CC1=NCCc2c1[nH]c1cc(O)ccc21,5.4% (inactive)
14,CN1Cc2c(c(C#N)c(N)n(C)c2=S)CC1(C)C,4.38% (inactive)
15,CCCc1cc(=O)oc2cc(OCC(=O)N3CCC(C(=O)O)(c4ccccc4)CC3)ccc12,10.7% (inactive)
16,COc1cccc2c1C(=O)c1c(O)c3c(c(O)c1C2=O)CC(O)(C(C)=NO)CC3OC1CC(N)C(O)C(C)O1 (stereo not drawn),4.26% (inactive)
17,Cc1ccc(-n2c(O)c(C=NCC3CCCO3)c(=O)[nH]c2=O)c(C)c1 (stereo not drawn),7.57% (inactive)
18,CCCCn1c(O)c(C(=O)/C=C/c2c[nH]c3ccccc23)c(=O)[nH]c1=O,14.8% (active)
